Here are results for 1 substance from paper PMC8693849 (RSC Advances, 2021).

As usually defined, the CC50 is the concentration giving 50% cytotoxicity. As a reminder, the MIC is the smallest concentration in the dilution series that meets the test's criterion for growth inhibition. The low end stands for greater potency, the high end for weaker potency.

The test system of one data set is C. albicans. The data set can be described thus: Agar diffusion method, zone of inhibition. It counts as cell-based, Candida albicans. Particulars: C. albicans, average of triplicate. In short, it runs like this:
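For agar diffusion against C. albicans, each test compound (1 mg) was dissolved in 1 mL DMSO and diluted to 10 mL with sterile water (100 μg mL⁻¹ stock). The solution was placed in the agar, and the inhibition zone diameter was read after 24 h. Values are the average of triplicate readings.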

For data set [1], the system named is MRSA1 (methicillin resistant S. aureus). In words: Zone of inhibition against MDR clinical isolate. Conditions: MRSA1 clinical isolate, 15 μg mL^−1. It counts as cell-based.
The subject of data set [2] is K. pneumoniae (MDR clinical isolate). In words: Minimum bactericidal concentration. It counts as cell-based. Conditions: >4 = bacteriostatic.
In another data set the test system is P. fluorescens (S 97). The data set can be described thus: Agar diffusion method, zone of inhibition. The format is cell-based, Pseudomonas fluorescens. Particulars: P. fluorescens (S 97), 15 μg mL^−1, 24 h, average of triplicate. In short, it runs like this: (§1)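 Bacterial strains were tested by agar diffusion on nutrient agar (peptone 5 and meat extract 3 g L⁻¹ in distilled water, pH 7.0, 2% agar, autoclaved 121 °C for 20 min). Each test compound (1 mg) was dissolved in 1 mL DMSO and made up to 10 mL with sterile water (100 μg mL⁻¹ stock). The solution was placed in the agar, and inhibition zones were measured after 24 h incubation. Values are the mean of triplicate readings.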
On the technique in general: In agar diffusion tests the substance spreads into inoculated agar from a disc or well.

Another data set deals with VERO cells. In words: In vitro cytotoxicity, MTT assay. The format is cell-based, African Green Monkey. Particulars: normal VERO cells, 72 h, Table 4. On the technique in general: Formazan colour is commonly taken as a measure of viable cells.
Data set [3] deals with K. pneumoniae (MDR clinical isolate). In words: Minimal inhibitory concentration. It counts as cell-based. In short, it runs like this: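 Broth microdilution against MDR clinical isolates: 80 μl Mueller–Hinton broth plus 20 μl tween 80 received 100 μl test compound, then two-fold serial dilution. Each well was inoculated with 100 μl of 0.5 McFarland suspension ([…]) and incubated covered at 35 ± 2 °C for 24 h. MIC is the lowest concentration inhibiting growth.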

Data set [4] shares this test system. The data set can be described thus: Zone of inhibition against MDR clinical isolate. The format is cell-based. Particulars: MDR K. pneumoniae clinical isolate, 15 μg mL^−1.
A further data set has as its system Gram-negative bacteria. The data set can be described thus: Agar diffusion method. The format is cell-based, P. phaseolicola (GSPB 2828) and P. fluorescens (S 97). Particulars: summary of Table 1. In short, it runs like this:
as §1

The next data set relates to S. aureus (ATCC 25923). The data set can be described thus: Agar diffusion method, zone of inhibition. It counts as cell-based, Staphylococcus aureus. Conditions: S. aureus (ATCC 25923), average of triplicate. The essentials:
as §1

The subject of another data set is S. pyogenes (ATCC 19615). The data set can be described thus: Agar diffusion method, zone of inhibition. It counts as cell-based, Streptococcus pyogenes. Conditions: S. pyogenes (ATCC 19615), 10 μg mL^−1, 24 h, average of triplicate.

Take “2-(5-(4-Chlorophenyl)-6-cyano-2-(2-hydroxyphenyl)-7-imino-1,2-dihydro-[1,2,4]triazolo[1,5-a]pyrimidin-3(7H)-yl)propanoic acid [Compound 8a]”: the “Diameter of zone inhibition” value is given as 10 mm in the data set on C. albicans (10 μg mL^−1, 24 h); 13 mm in the data set on C. albicans (15 μg mL^−1, 24 h); 6 mm in [1]; 29 mm in the data set with P. fluorescens (S 97); 28 mm in [4]; 13 mm in the data set with S. aureus (ATCC 25923) (10 μg mL^−1, 24 h). Further, the “Diameter of zone inhibition” value in the data set with S. aureus (ATCC 25923) (15 μg mL^−1, 24 h) was found to be 20 mm; in the data set with S. pyogenes (ATCC 19615), 12 mm. Further, in data set [2], the “MIC index (MBC/MIC)” value was above 4. In the data set with VERO cells, the CC50 came out at 125 µg/mL. Moreover, the MIC in data set [3] (K. pneumoniae, Table 3) worked out at 12.5 µg/mL; in [3] (MDR K. pneumoniae clinical isolate, Table 2), 12.5 µg/mL. The “Activity against Gram-negative bacteria” value in the data set on Gram-negative bacteria was “active”.
